Source: PMC3481142 (Cell Death & Disease, 2012)
Square brackets hold non-standard residues; d marks the D form. Peptide text beside a SMILES is read from it.

How the values were obtained:
Saos-2 cells = assay: cytochrome c release, immunolocalization; assay type: cell-based; conditions: 10 µM, 24 h
[1] = test system: Cyt c release in MDA-MB-468 cells; assay: Cyt c release from mitochondria; assay type: cell-based, human; conditions: 48 h; doxorubicin 5 μM
Procedure, shortened: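 MDA-MB-468 cells were grown as a monolayer in Leibovitz's L-15 with 10% FBS at 37 °C without CO2, then seeded at 125 000 cells/ml. They were exposed to the test compounds for 48 h at the indicated concentrations. Cytochrome c release was quantified with a flow-cytometric cytochrome c release kit per the manufacturer's protocol, and cells were analysed on a flow cytometer.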

[2] = test system: Bcl-2 family proteins, IAPs and caspases in MDA-MB-468 cells; assay: western blots of apoptosis-related proteins and caspases; assay type: cell-based, human; conditions: 72 h
Procedure, shortened: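 MDA-MB-468 cells were treated for 72 h with TAT-NBI1, erlotinib or both at the indicated μM concentrations. Whole-cell extracts were made in 25 mM Tris-HCl pH 7.4, 1 mM EDTA, 1 mM EGTA and 1% SDS with protease and phosphatase inhibitors, and protein was quantified by BCA. Lysates were run on SDS-PAGE, transferred to nitrocellulose and immunoblotted.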

[3] = patients with advance solid tumors; cited from earlier work
SKBr3 cells = assay: MTT and trypan blue cell viability assays; assay type: cell-based, human
MDA-MB-231 cell line = assay: cell viability IC50 determination; assay type: cell-based; conditions: Homo sapiens, MDA-MB-231, read-out: IC50 (MDA-MB-231)
[4] = solubility in culture medium; assay type: physicochemical
[5] = test system: caspase-3/7 activity in MDA-MB-231 cells; assay: caspase activation assay in cellular extracts; assay type: cell-based
Procedure, shortened: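 MDA-MB-231 cells were grown in Leibovitz's L-15 with 10% FBS at 37 °C without CO2. Cells were co-treated with TAT-NBI1/erlotinib at the indicated μM concentrations, with or without necrostatin-1 (100 μM). Etoposide (25 μM) ± necrostatin-1 served as reference. Caspase-3/7 activation was measured in cellular extracts.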

[6] = test system: caspase-3/7 activity in MDA-MB-468 cells; assay: caspase activation assay in cellular extracts; assay type: cell-based, human
Procedure, shortened: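 MDA-MB-468 cells were cultured in L-15 with 10% FBS at 37 °C without CO2 and seeded at 125 000 cells/ml. They received TAT-NBI1/erlotinib co-treatment at the indicated μM concentrations, with or without necrostatin-1, for 48 h. Caspase-3/7 activity was then measured in cellular extracts.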

CC[C@@H](C)[C@@H](NC(=O)[C@@H](Cc1c[nH]c2ccccc12)NC(=O)[C@@H](CCCNC(=N)N)NC(=O)[C@H](CCC(N)=O)NC(=O)[C@@H]1CCCN1C(=O)[C@H](CCCNC(=N)N)NC(=O)[C@H](CCCNC(=N)N)NC(=O)[C@H](CCCNC(=N)N)NC(=O)[C@H](CCC(N)=O)NC(=O)[C@H](CCCNC(=N)N)NC(=O)[C@H](CCCNC(=N)N)NC(=O)[C@H](CCCCN)NC(=O)[C@H](CCCCN)NC(=O)[C@H](CCCNC(=N)N)NC(=O)CN)C(=O)N[C@H](CCSC)C(=O)N[C@H](Cc1ccc(O)cc1)C(=O)N[C@H](Cc1ccccc1)C(N)=O [TAT-NBI1] (H-GRKKRRQRRRPQ[dR][dW][dI][dM][dY][dF]-NH2; N-terminus and C-terminus assumed)
mechanism of cell death followed by cytochrome c release to the cytosol (Saos-2 cells): induced cell death by intrinsic, mitochondrial-mediated, apoptosis

COc1cccc2c1C(=O)c1c(O)c3c(c(O)c1C2=O)C[C@@](O)(C(=O)CO)C[C@@H]3O[C@H]1C[C@H](N)[C@H](O)[C@H](C)O1 [doxorubicin]
Cyt c release to the cytoplasm [1]: Cyt c release to the cytoplasm

C#Cc1cccc(Nc2ncnc3cc(OCCOC)c(OCCOC)cc23)c1 [erlotinib]
Bim expression [2]: upregulated | plasma concentration at the steady state [3]: ~5 µM | change of lethal dose of erlotinib in the presence of TAT-NBI1 (SKBr3 cells): twofold lower | IC50 (MDA-MB-231 cell line): > 20 µM | solubility [4]: ≤ 20 µM

CN1C(=O)C(Cc2c[nH]c3ccccc23)NC1=S (stereo not drawn) [nec-1, necrostatin-1]
effect on TAT-NBI1/erlotinib-induced caspase activation [5]: inhibited | effect on TAT-NBI1/erlotinib-induced caspase activation [6]: inhibited
